Ki data for 17 compounds are collected here from ChEMBL document CHEMBL1126667, “CCK-B agonist or antagonist activities of structurally hindered and peptidase-resistant Boc-CCK4 derivatives” (J Med Chem, 1993).

Format in all cases: cell membranes
Assay [1] addresses T1, Cholecystokinin receptor type A (Cavia porcellus, UniProt Q63931).
T1 sequence (Q63931 whole entry): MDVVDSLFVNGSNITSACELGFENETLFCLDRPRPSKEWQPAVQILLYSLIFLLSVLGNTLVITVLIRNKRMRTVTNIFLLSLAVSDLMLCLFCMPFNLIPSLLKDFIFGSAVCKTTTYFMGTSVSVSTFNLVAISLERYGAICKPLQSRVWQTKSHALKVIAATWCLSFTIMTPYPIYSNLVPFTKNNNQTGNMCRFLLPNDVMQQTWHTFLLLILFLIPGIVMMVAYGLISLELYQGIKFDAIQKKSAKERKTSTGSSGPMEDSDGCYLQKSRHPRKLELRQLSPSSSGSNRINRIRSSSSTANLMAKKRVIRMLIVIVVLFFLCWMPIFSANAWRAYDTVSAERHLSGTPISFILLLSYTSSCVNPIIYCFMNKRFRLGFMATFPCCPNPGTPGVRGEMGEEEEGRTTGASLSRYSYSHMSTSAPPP
The assay can be described thus: Affinity of compound on binding of [3H]pCCK-8 to the cholecystokinin type A receptor in guinea pig pancreatic membrane. In short, it runs like this:
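Competition binding on guinea pig pancreatic membranes (0.2 mg protein/mL) using [3H]pCCK8 at 0.2 nM. Nonspecific binding defined with 1 μM CCK8. Reaction stopped by filtration over BSA-precoated GF/B filters and counted. KI derived by Cheng-Prusoff.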

The target in assay [2] is T1, Cholecystokinin receptor type A. The assay can be described thus: Displacement of [3H]-pCCK-8 from cholecystokinin-A receptor in guinea pig pancreatic membrane. In short, it runs like this: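 Competition binding on guinea pig pancreatic membranes (0.2 mg protein/mL) using [3H]pCCK8 at 0.2 nM. Reaction stopped by filtration over BSA-precoated GF/B filters and counted. KI derived by Cheng-Prusoff.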

The target of assay [3] is T2, Gastrin/cholecystokinin type B receptor (Rattus norvegicus, UniProt P30553).
T2 sequence (P30553 whole entry): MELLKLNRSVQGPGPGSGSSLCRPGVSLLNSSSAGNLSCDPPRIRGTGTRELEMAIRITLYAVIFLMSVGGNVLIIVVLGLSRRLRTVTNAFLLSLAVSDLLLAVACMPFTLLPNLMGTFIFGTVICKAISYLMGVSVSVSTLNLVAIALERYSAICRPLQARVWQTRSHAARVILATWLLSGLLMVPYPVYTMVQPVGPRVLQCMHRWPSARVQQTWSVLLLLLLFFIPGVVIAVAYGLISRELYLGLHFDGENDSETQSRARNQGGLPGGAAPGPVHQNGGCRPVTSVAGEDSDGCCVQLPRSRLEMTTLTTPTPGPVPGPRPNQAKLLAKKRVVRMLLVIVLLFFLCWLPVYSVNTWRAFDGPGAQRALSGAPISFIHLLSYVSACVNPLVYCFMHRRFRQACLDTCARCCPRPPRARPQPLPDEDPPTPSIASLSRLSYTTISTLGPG
In words: Affinity of compound on binding of [3H]pCCK-8 to the cholecystokinin type B receptor in rat brain membrane. In short, it runs like this: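 Brain membranes (0.6 mg protein/mL; rat or guinea pig) incubated with 0.2 nM [3H]pCCK8 in 50 mM Tris-HCl pH 7.4, 5 mM MgCl2, 0.2 mg/mL bacitracin, 60 min at 25 °C. Filtered on BSA-precoated GF/B filters and counted. KI by Cheng-Prusoff; mean ± SEM of three experiments, each in triplicate.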

Molecules are shown by their SMILES. Non-standard residues stand in square brackets, D forms with d. Residues, ends and D or L forms follow the SMILES beside them. *: point of attachment. NMe1Nal = CN[C@@H](Cc1cccc2ccccc12)C(=O)O; NMeW = CN[C@@H](Cc1c[nH]c2ccccc12)C(=O)O; 1Nal = N[C@@H](Cc1cccc2ccccc12)C(=O)O; 2Nal = N[C@@H](Cc1ccc2ccccc2c1)C(=O)O; Chg = N[C@H](C(=O)O)C1CCCCC1; Phg = N[C@H](C(=O)O)c1ccccc1; Nle = CCCC[C@H](N)C(=O)O; OtBu = CC(C)(C)O*

Regarding `CN(C(=O)[C@H](Cc1ccccc1)NC(=O)[C@H](CC(=O)O)NC(=O)[C@@H](N)Cc1ccccc1)[C@@H](Cc1c[nH]c2ccccc12)C(=O)OC(C)(C)C`, the affinity in assay [1] corresponds to a Ki of 3200 nM.
The same measure, in the same setting: in the case of `CN(C(=O)[C@H](Cc1ccccc1)NC(=O)[C@H](CC(=O)O)NC(=O)[C@@H](N)Cc1ccccc1)[C@H](Cc1c[nH]c2ccccc12)C(=O)OC(C)(C)C` it was 8000 nM.
As for `CCCC[C@H](NC(=O)[C@H](CC(=O)O)NC(=O)[C@@H](N)Cc1cccc2ccccc12)C(=O)N(C)[C@@H](Cc1c[nH]c2ccccc12)C(=O)OC(C)(C)C`, the Ki in assay [2] amounted to 1200 nM.
`CN(C)[C@@H](Cc1cccc2ccccc12)C(=O)N[C@@H](CC(=O)O)C(=O)N[C@H](C(=O)N[C@@H](Cc1c[nH]c2ccccc12)C(=O)OC(C)(C)C)C1CCCCC1` had a Ki in assay [2] of 5400 nM.
On to `CN(C)[C@@H](Cc1cccc2ccccc12)C(=O)N[C@@H](CC(=O)O)C(=O)N[C@H](C(=O)N[C@@H](Cc1c[nH]c2ccccc12)C(=O)OC(C)(C)C)c1ccccc1`, for which the inhibition constant (Ki) came out at 51 nM in assay [3] and 1000 nM in assay [2].
The compound `CCCC[C@H](NC(=O)[C@H](CC(=O)O)NC(=O)[C@H](Cc1cccc2ccccc12)N(C)C)C(=O)N(C)[C@@H](Cc1c[nH]c2ccccc12)C(=O)OC(C)(C)C` gave a Ki in assay [2] of 520 nM.
For `CCCC[C@H](NC(=O)[C@H](CC(=O)O)NC(=O)[C@@H](N)Cc1cccc2ccccc12)C(=O)N(C)[C@H](Cc1c[nH]c2ccccc12)C(=O)OC(C)(C)C`, in assay [2], affinity was put at a Ki of 6300 nM.
Same read-out and setting: then `CCCC[C@H](NC(=O)[C@H](CC(=O)O)NC(=O)[C@@H](N)Cc1ccccc1)C(=O)N(C)[C@@H](Cc1c[nH]c2ccccc12)C(=O)OC(C)(C)C` (H-FD[Nle][NMeW]-OtBu), with over 5000 nM; and `CC(C)(C)OC(=O)[C@H](Cc1c[nH]c2ccccc12)NC(=O)[C@H](Cc1ccccc1)NC(=O)[C@H](CC(=O)O)NC(=O)[C@@H](N)Cc1cccc2ccccc12` (H-[1Nal]DFW-OtBu), with 2400 nM; and `CN(C(=O)[C@H](Cc1ccccc1)NC(=O)[C@H](CC(=O)O)NC(=O)[C@@H](N)Cc1cccc2ccccc12)[C@@H](Cc1c[nH]c2ccccc12)C(=O)OC(C)(C)C` (H-[1Nal]DF[NMeW]-OtBu), with 3500 nM.
Still for that read-out and setting: then `CC(C)(C)OC(=O)[C@H](Cc1c[nH]c2ccccc12)NC(=O)[C@@H](NC(=O)[C@H](CC(=O)O)NC(=O)[C@@H](N)Cc1cccc2ccccc12)C1CCCCC1` (H-[1Nal]D[Chg]W-OtBu), with 1400 nM.
As to `CN(C(=O)[C@@H](NC(=O)[C@H](CC(=O)O)NC(=O)[C@@H](N)Cc1cccc2ccccc12)C1CCCCC1)[C@@H](Cc1c[nH]c2ccccc12)C(=O)OC(C)(C)C` (H-[1Nal]D[Chg][NMeW]-OtBu), the Ki in assay [1] was 2100 nM.
Take `CC(C)(C)OC(=O)[C@H](Cc1c[nH]c2ccccc12)NC(=O)[C@@H](NC(=O)[C@H](CC(=O)O)NC(=O)[C@@H](N)Cc1cccc2ccccc12)c1ccccc1` (H-[1Nal]D[Phg]W-OtBu): the Ki in assay [2] was found to be 990 nM.
On the same count and under the same terms, then `CN(C(=O)[C@@H](NC(=O)[C@H](CC(=O)O)NC(=O)[C@@H](N)Cc1cccc2ccccc12)c1ccccc1)[C@@H](Cc1c[nH]c2ccccc12)C(=O)OC(C)(C)C` (H-[1Nal]D[Phg][NMeW]-OtBu), with 830 nM; and `CCCC[C@H](NC(=O)[C@H](CC(=O)O)NC(=O)[C@@H](N)Cc1ccc2ccccc2c1)C(=O)N(C)[C@@H](Cc1c[nH]c2ccccc12)C(=O)OC(C)(C)C` (H-[2Nal]D[Nle][NMeW]-OtBu), with 4200 nM; and `CCCC[C@H](NC(=O)[C@H](CC(=O)O)NC(=O)[C@H](Cc1cccc2ccccc12)NC)C(=O)N(C)[C@@H](Cc1c[nH]c2ccccc12)C(=O)OC(C)(C)C` (H-[NMe1Nal]D[Nle][NMeW]-OtBu), with 1200 nM.
Take `CCCC[C@H](NC(=O)[C@H](CC(=O)O)NC(=O)[C@@H](N)Cc1ccccc1)C(=O)N[C@H](Cc1c[nH]c2ccccc12)C(=O)OC(C)(C)C` (stereo in doubt; 13): the affinity in assay [2], expressed as Ki, was 1100 nM.
